Measured values: ChEMBL document CHEMBL4715754, “Slowing down fat digestion and absorption by an oxadiazolone inhibitor targeting selectively gastric lipolysis” (2016)

Key:
[1] = target: T1, Gastric triacylglycerol lipase (Canis lupus familiaris) (UniProt P80035); assay: Inhibition of recombinant dog gastric lipase at 20:1 molar excess compound concentration preincubated for 30 mins at 25 degreeC relative to control
T1 sequence (whole entry): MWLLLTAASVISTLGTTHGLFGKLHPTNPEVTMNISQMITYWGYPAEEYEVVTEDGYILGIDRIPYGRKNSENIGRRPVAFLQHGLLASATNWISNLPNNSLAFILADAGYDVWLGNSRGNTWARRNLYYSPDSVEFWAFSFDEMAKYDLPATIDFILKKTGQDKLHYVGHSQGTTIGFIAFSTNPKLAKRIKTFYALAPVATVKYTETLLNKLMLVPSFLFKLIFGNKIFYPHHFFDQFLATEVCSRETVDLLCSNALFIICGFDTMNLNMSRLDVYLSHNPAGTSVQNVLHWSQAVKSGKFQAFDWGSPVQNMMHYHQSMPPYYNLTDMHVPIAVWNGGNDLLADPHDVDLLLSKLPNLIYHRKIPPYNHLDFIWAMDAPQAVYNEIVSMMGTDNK

[2] = target: T1, Gastric triacylglycerol lipase (Canis lupus familiaris); assay: Inhibition of recombinant dog gastric lipase at 4:1 molar excess compound concentration preincubated for 30 mins at 25 degreeC relative to control
[3] = target: T1, Gastric triacylglycerol lipase (Canis lupus familiaris); assay: Inhibition of recombinant dog gastric lipase preincubated for 30 mins at 25 degreeC
Homo sapiens = species: Homo sapiens; assay: Inhibition of human pancreatic carboxylesterase preincubated for 1 hr at 25 degreeC
[4] = target: T2, Gastric triacylglycerol lipase (Rattus norvegicus) (UniProt P04634); assay: Inhibition of rat lingual lipase preincubated for 1 hr at 25 degreeC
T2 sequence (whole entry): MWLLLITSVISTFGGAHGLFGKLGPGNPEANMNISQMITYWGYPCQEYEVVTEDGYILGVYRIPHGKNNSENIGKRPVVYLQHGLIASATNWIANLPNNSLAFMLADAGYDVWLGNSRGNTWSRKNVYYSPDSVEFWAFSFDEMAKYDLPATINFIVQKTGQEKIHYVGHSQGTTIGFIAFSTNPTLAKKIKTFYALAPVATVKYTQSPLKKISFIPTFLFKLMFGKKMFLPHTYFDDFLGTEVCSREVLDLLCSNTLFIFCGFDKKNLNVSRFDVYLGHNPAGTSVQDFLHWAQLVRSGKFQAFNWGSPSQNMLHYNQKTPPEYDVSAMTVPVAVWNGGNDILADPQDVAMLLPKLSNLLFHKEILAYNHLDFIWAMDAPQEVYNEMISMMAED
In short: (§1)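 Enzyme pre-incubated with inhibitor (DMSO stock) at fixed molar excess for 1 h at 25 °C without substrate: hCEH x_I=4 (1 mM NaTDC assay), RLL and DGL x_I=20 with 4 mM NaTDC, GPLRP2 x_I=2 with 2 mM NaTDC. Residual activity sampled at intervals by pH-stat on tributyrin emulsion at 37 °C; t1/2 taken at 50% residual activity. DMSO-only controls; at least triplicate.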

[5] = target: T2, Gastric triacylglycerol lipase (Rattus norvegicus); assay: Inhibition of rat lingual lipase assessed as residual activity by measuring half-inactivation time at 20:1 molar excess compound concentration preincubated for 1 hr at 25 degreeC; in short: as §1
[6] = target: T1, Gastric triacylglycerol lipase (Canis lupus familiaris); assay: Inhibition of recombinant dog gastric lipase assessed as residual activity at 4.1 mg/ml under gastric phase at pH 5.5 using liquid test meal measured up to 30 mins relative to control; settings: time min <=30
In short: (§2)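 Gastric phase: 15 mL liquid or solid test meal (506 mg TAG) premixed with 734 µL of 4.1 mg/mL DMSO stock (2.94 mg, 7.262 µmol), then DGL to 17 µg/mL final, pH 5.5, 37 °C, stirred. Samples at 1, 15, 29 min; residual DGL activity by pH-stat; lipolysis level from TLC-FID of lipid extracts. DMSO-only controls; n = 3.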

[7] = target: T3, Pancreatic triacylglycerol lipase (Sus scrofa) (UniProt P00591); assay: Inhibition of porcine pancreatic lipase assessed as residual activity at 4.1 mg/ml under duodenal phase at pH 6.5 using liquid test meal measured after 30 to 90 mins relative to control; settings: time 30-90 min
T3 sequence (whole entry): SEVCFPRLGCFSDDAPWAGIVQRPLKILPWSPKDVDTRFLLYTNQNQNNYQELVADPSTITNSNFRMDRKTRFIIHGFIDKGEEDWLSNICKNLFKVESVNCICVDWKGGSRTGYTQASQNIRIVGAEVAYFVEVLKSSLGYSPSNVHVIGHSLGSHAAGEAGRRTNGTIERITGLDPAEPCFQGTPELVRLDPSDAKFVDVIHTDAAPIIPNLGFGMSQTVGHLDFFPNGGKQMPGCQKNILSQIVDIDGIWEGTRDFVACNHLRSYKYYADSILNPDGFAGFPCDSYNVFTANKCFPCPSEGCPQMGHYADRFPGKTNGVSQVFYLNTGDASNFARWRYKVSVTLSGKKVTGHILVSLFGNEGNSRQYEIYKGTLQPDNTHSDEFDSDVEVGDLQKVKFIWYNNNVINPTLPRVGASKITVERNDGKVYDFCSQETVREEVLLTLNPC

[8] = target: T1, Gastric triacylglycerol lipase (Canis lupus familiaris); assay: Inhibition of recombinant dog gastric lipase assessed as residual activity at 4.1 mg/ml under gastric phase at pH 5.5 using solid test meal measured up to 30 mins relative to control; settings: time min <=30; in short: as §2
[9] = target: T3, Pancreatic triacylglycerol lipase (Sus scrofa); assay: Inhibition of porcine pancreatic lipase at 4.1 mg/ml under duodenal phase at pH 6.5 using solid test meal measured after 30 to 90 mins relative to control; settings: time 30-90 min
[10] = target: T3, Pancreatic triacylglycerol lipase (Sus scrofa); assay: Inhibition of porcine pancreatic lipase assessed as lipolysis level at 4.1 mg/ml under duodenal phase at pH 6.5 using liquid test meal measured at 45 mins (reference value: 58 +/- 3.1 %); parameters: scale not given: the % may be the effect or the level left
[11] = target: T3, Pancreatic triacylglycerol lipase (Sus scrofa); assay: Inhibition of porcine pancreatic lipase assessed as lipolysis level at 4.1 mg/ml under duodenal phase at pH 6.5 using solid test meal measured at 45 mins (reference value: 24.7 +/- 0.87 %); parameters: scale not given: the % may be the effect or the level left
Rattus norvegicus [12] = assay: Inhibition of lipolysis in mesenteric lymph duct-cannulated Wistar rat model assessed as Tmax for maximum fatty acid concentration at 5.3 mg/kg supplemented with olive oil emulsion and measured after 24 hrs (reference value: 6 hrs); format: functional, organism-based
In short: (§3)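 Male Wistar rats (8 weeks, 300-350 g), fat-free diet 24 h, mesenteric lymph duct cannulated under ketamine/xylazine. Given 0.8 mL olive oil emulsion (530 mg fatty acids) premixed with inhibitor at 5.3 mg/kg by mouth, then 0.5 mL water. Lymph collected over 24 h; total fatty acids by GC-FID of methyl esters. 7 rats per group; one-way ANOVA with Fisher's test.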

Rattus norvegicus [13] = assay: Inhibition of lipolysis in mesenteric lymph duct-cannulated Wistar rat model assessed as decrease in intestinal lipid absorption at 5.3 mg/kg supplemented with olive oil emulsion and measured after 24 hrs relative to control; format: functional; parameters: scale not given: the % may be the effect or the level left; in short: as §3
[14] = target: T3, Pancreatic triacylglycerol lipase (Sus scrofa); settings: dose 4.9 mg/ml, time 30-90 min
[15] = target: T3, Pancreatic triacylglycerol lipase (Sus scrofa); settings: dose 4.9 mg/ml, time 30-90 min; remark: listed apart in the source

Compound	inhibition [1] [%]	inhibition [2] [%]	XI50 [3] [molar excess]	XI50 (Homo sapiens) [molar excess]	XI50 [4] [molar excess]	T1/2 [5] [min]	Activity [6] [%]	Activity [7] [%]	Activity [8] [%]	inhibition [9] [%]	Activity [10] [%]	Activity [11] [%]	Tmax (Rattus norvegicus [12]) [h]	Activity (Rattus norvegicus [13]) [%]	inhibition [14] [%]	inhibition [15] [%]
O=c1oc(OCCOCc2ccccc2)nn1-c1cccc(Oc2ccccc2)c1	91.5	87.6	0.5	1.42	1.43	4.95	0	94.4	2.8	5.1	48.1	20.6	5	-24		
CCCCCCCCCCC[C@@H](C[C@@H]1OC(=O)[C@H]1CCCCCC)OC(=O)[C@@H](CC(C)C)NC=O				0.78	0.7	0.39							6	-70.9	100	85.2
